Results: ChEMBL document CHEMBL2176894, “Cyanobacterial peptides as a prototype for the design of potent β-secretase inhibitors and the development of selective chemical probes for other aspartic proteases” (J Med Chem, 2012)
Activity calls are given as the source filed them. The rule behind the calls is not given here. Starred links: 1 amine or outer side, 2 acyl side, 3 side chain; linkers in the order of their positions; H or OH if unused. Non-standard residues stand in square brackets, D forms with d. Residues, ends and D or L forms follow the SMILES beside them. *: point of attachment. Ahppa(3S,4S) = O=C(C[C@H](O)[C@H](Cc1ccccc1)N[*:1])[*:2]; dNMeF = CN[C@H](Cc1ccccc1)C(=O)O; NMeQ = CN[C@@H](CCC(N)=O)C(=O)O; Cbz = O=C(OCc1ccccc1)*

What was measured:
Cathepsin E = target: T1, Cathepsin E (Homo sapiens, UniProt P14091); assay: Inhibition of cathepsin E by fluorescence assay
T1 sequence (P14091 whole entry): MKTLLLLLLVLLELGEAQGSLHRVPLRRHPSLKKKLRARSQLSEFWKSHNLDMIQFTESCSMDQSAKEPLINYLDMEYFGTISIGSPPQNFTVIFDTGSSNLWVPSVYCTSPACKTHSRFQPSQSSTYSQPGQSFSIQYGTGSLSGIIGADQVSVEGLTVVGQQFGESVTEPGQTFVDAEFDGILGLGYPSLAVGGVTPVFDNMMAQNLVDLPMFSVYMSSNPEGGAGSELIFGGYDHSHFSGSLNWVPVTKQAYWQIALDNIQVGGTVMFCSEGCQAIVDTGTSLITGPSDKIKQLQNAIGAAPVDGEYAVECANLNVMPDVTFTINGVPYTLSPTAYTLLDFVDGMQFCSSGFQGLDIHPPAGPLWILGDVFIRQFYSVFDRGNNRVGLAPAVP

Brain = assay: Drug concentration in CF1 mouse brain at 30 mg/kg, ip measured 3 hrs post dose by HPLC-MS method relative to compound plasma concentration; assay type: ADME, organism-based; set-up: dose 30 mg/kg, route intraperitoneal
Summary of the method: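 CF-1 mice, 8 weeks old, 25−35 g, given 30 mg/kg i.p. in 5% DMSO/15% Solutol HS 15/10% EtOH/65% water; killed 3 h post-dose. Cerebellum and cortex homogenized in acetonitrile (1:10 w:v) containing internal standard, then re-extracted. Plasma was taken by cardiac puncture into K-EDTA. Levels were measured by HPLC-MS (MRM, negative ionization) and interpolated from a calibration curve.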

Beta-secretase 1 [1] = target: T2, Beta-secretase 1 (Homo sapiens, UniProt P56817); assay: Inhibition of BACE1 by fluorescence assay
T2 sequence (P56817 whole entry): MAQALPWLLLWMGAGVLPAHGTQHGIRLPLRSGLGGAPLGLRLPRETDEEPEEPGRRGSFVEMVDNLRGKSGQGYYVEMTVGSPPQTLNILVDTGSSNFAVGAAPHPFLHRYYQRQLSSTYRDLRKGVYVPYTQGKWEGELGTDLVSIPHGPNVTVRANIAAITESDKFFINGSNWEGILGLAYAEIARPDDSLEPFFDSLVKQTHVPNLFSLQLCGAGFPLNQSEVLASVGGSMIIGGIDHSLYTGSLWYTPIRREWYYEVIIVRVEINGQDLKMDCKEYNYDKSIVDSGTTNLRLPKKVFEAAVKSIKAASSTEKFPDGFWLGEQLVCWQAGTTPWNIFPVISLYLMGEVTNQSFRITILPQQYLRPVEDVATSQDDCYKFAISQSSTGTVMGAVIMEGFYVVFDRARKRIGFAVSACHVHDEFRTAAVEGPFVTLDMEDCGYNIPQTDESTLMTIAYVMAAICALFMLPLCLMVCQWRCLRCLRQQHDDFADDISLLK

Cathepsin D = Cathepsin D (Homo sapiens, UniProt P07339); assay: Inhibition of cathepsin D by fluorescence assay
Sequence of Cathepsin D (P07339 65-162 limits assumed): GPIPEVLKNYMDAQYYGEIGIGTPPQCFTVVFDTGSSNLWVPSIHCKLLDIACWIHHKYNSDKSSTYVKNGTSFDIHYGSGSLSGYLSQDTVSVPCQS
Sequence of Cathepsin D (P07339 169-412 limits assumed): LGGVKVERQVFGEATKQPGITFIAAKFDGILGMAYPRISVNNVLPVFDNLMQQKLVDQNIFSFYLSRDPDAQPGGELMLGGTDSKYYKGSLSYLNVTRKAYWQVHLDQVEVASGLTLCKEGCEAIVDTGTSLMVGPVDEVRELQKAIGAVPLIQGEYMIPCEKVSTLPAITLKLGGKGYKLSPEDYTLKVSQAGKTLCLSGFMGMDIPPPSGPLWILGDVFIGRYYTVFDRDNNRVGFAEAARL

[2] = Stability in human H4 cells lysates by HPLC-MS method; assay type: ADME, cell-based, Lysate
Summary of the method: (§1)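 H4 whole-cell lysate was diluted to 1 mg/mL protein in 0.1 M phosphate buffer, pH 7.4. Parent and acid hydrolysis product were extracted with EtOAc with internal standard. Quantitation was by HPLC-MS MRM against a calibration curve; n = 2.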

Nucleic Acid = assay: Ratio of drug level in CF1 mouse brain to IC50 for inhibition of BACE1-mediated Abeta40/Abeta42 production in CHO 2B7 cells expressing wild type APP695; assay type: cell-based
Summary of the method: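 CF-1 mice (8 weeks, 25−35 g) received 30 mg/kg i.p. in 5% DMSO/15% Solutol HS 15/10% EtOH/65% water and were killed 3 h post-dose. Cerebellum and cortex were homogenized in acetonitrile (1:10 w:v) with internal standard and quantified by HPLC-MS (MRM, negative ion). The cellular reference was CHO 2B7 (APP695 wt): 16 h treatment, 1% DMSO, secreted Aβ40/Aβ42 sandwich ELISA.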

Serum [3] = assay: Drug metabolism in mouse serum assessed as ester hydrolysis mediated formation of metabolites by HPLC-MS method; assay type: ADME, cell-free
Summary of the method: (§2)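 Compound (10 μL of 25 μg/mL) was incubated with 100 μL mouse serum at 37 °C for 0, 1, 2, 4, 8, 12 and 24 h. The reaction was quenched with EtOAc plus internal standard, shaken 5 min, centrifuged at 16000g, and the organic layer dried and taken up in MeOH. Parent and ester-hydrolysis acid were quantified by HPLC-MS MRM interpolation; n = 2.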

Mus musculus = assay: Reduction in […] in CF1 mouse at 30 mg/kg, ip measured 3 hrs post dose by sandwich ELISA; assay type: functional, organism-based; set-up: dose 30 mg/kg
[4] = Drug metabolism in human H4 cells lysates assessed as ester hydrolysis mediated formation of metabolites by HPLC-MS method; assay type: ADME, cell-based, Lysate; summary of the method: as §1
Beta-secretase 1 [5] = target: T2, Beta-secretase 1; assay: Inhibition of BACE1 expressed in CHO 2B7 cells expressing wild type APP695 assessed as reduction in Abeta40/Abeta42 levels incubated for 16 hrs by sandwich ELISA; assay type: cell-based
Beta-secretase 1 [6] = target: T2, Beta-secretase 1; conditions: H4, at 10 µM
Serum [7] = assay: Stability in mouse serum by HPLC-MS method; assay type: ADME, cell-free; summary of the method: as §2
H4 = assay: Inhibition of Alpha secretase expressed in human H4 cells assessed as reduction in C83 levels at 10 uM incubated for 16 hrs by immunoblot; assay type: cell-based
Summary of the method: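 H4 cells (3 × 10⁵/well) adhered 4−6 h in DMEM/10% FCS at 37 °C, then were switched to serum-free Ultraculture containing compound at 10 μM final for 16 h. Cells were lysed in NP40/deoxycholate buffer, and protein was equalized by BCA. Lysates were run on 10−20% tricine gels and immunoblotted with antibody to the APP C-terminal 20 residues (1:2000); C99 and C83 were imaged on an infrared system.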

[8] = target: Gamma-secretase (Homo sapiens) (UniProt Q96BI3+Q9NZ42+Q8WW43+P49768+Q92542+P49810); assay: Inhibition of gamma secretase expressed in human H4 cells expressing BRI-C99 fusion protein assessed as C99 fragment accumulation fragment at 10 uM incubated for 16 hrs in by immunoblot; assay type: cell-based
Summary of the method: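 H4 cells overexpressing Bri-C99 (400000/well) were kept in Opti-MEM with 1% serum and treated 16 h with test compound (10 μM), LY411575 (100 nM) or BACE1 inhibitor IV (1 μM). Cells were lysed in TBS/1% Triton X-100 and run on a 12% bis-tris gel. Blots were probed with CT-20 antibody for furin-generated C99 and read on an infrared imager.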

Beta-secretase 1 [9] = target: T2, Beta-secretase 1; assay: Inhibition of BACE1 expressed in human H4 cells assessed as reduction in CTF levels at 10 uM incubated for 16 hrs by immunoblot; assay type: cell-based
[10] = Permeability at 10 uM at pH 7.4 by PAMPA method; assay type: ADME; conditions: read-out: permeability
Summary of the method: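 Filters were coated with BBB-1 lipid, with brain sink buffer in the acceptor. Plates were incubated 4 h at room temperature, humidified. Absorbance was read at 250−350 nm and Pe calculated. Triplicate; mean ± SD.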

[11] = Permeability at 10 uM at pH 5.0 by PAMPA method; assay type: ADME; conditions: read-out: permeability

Structure (SMILES): COC(=O)[C@@H]1CCCN1C(=O)[C@H](Cc1ccccc1)N(C)C(=O)[C@@H](C)NC(=O)[C@H](CC(C)C)NC(=O)C[C@H](O)[C@H](Cc1ccccc1)NC(=O)[C@H](CCC(N)=O)N(C)C(=O)[C@@H](NC(=O)[C@H](C)O)C(C)C
- IC50 (Cathepsin E): 1710 nM

Structure (SMILES): COc1cccc(CNC[C@@H](O)[C@H](Cc2ccccc2)NC(=O)c2cc(C(=O)N[C@H](C)c3ccccc3)cc(N(C)S(C)(=O)=O)c2)c1
- Drug uptake (Brain): 10%

Structure (SMILES): COC(=O)[C@@H](Cc1ccccc1)N(C)C(=O)[C@H](C)NC(=O)[C@H](CC(C)C)NC(=O)C[C@H](O)[C@H](Cc1ccccc1)NC(C)=O
- IC50 (Beta-secretase 1 [1]): > 10000 nM
- IC50 (Cathepsin D): 412 nM
- IC50 (Cathepsin E): 1520 nM

Structure (SMILES): COC(=O)[C@@H]1CCCN1C(=O)[C@@H](Cc1ccccc1)N(C)C(=O)[C@H](C)NC(=O)[C@H](CC(C)C)NC(=O)C[C@H](O)[C@H](Cc1ccccc1)NC(=O)c1cc(C(=O)N[C@H](C)c2ccccc2)cc(N(C)S(C)(=O)=O)c1
- Stability [2]: Stable
- Ratio (Nucleic Acid): 20
- Drug metabolism (Serum [3]): Active
- Activity (Mus musculus): Active
- Drug metabolism [4]: Active
- IC50 (Beta-secretase 1 [5]): 10 nM
- Drug uptake (Brain): 5.8%
- IC50 (Cathepsin D): 5.84 nM
- inhibition (Beta-secretase 1 [6]): Active
- Stability (Serum [7]): Stable
- IC50 (Cathepsin E): 36.4 nM
- inhibition (H4): inactive
- inhibition [8]: inactive
- inhibition (Beta-secretase 1 [9]): Active

Structure (SMILES): CC(C)C[C@H](NC(=O)C[C@H](O)[C@H](Cc1ccccc1)NC(=O)[C@H](CCC(N)=O)N(C)C(=O)[C@@H](NC(=O)[C@H](C)O)C(C)C)C(=O)N[C@@H](C)C(=O)N(C)[C@H](Cc1ccccc1)C(=O)NCc1ccccc1
- IC50 (Beta-secretase 1 [1]): 124 nM
- IC50 (Cathepsin D): 20.9 nM
- inhibition (Beta-secretase 1 [6]): Active
- IC50 (Cathepsin E): 30.4 nM

Structure (SMILES): COC(=O)[C@@H]1CCCN1C(=O)[C@@H](Cc1ccccc1)N(C)C(=O)[C@H](C)NC(=O)[C@H](CC(C)C)NC(=O)C[C@H](O)[C@H](Cc1ccccc1)NC(C)=O
- IC50 (Cathepsin D): 71.7 nM
- IC50 (Cathepsin E): 4950 nM

Structure (SMILES): COC(=O)[C@@H]1CCCN1C(=O)[C@@H](Cc1ccccc1)N(C)C(=O)[C@H](C)NC(=O)[C@H](CC(C)C)NC(=O)C[C@H](O)[C@H](Cc1ccccc1)NC(=O)[C@H](CCC(N)=O)N(C)C(=O)[C@@H](NC(=O)[C@H](C)O)C(C)C [TASIAMIDE B]
- IC50 (Cathepsin E): 37.5 nM

Structure (SMILES): COC(=O)[C@@H]1CCCN1C(=O)[C@@H](Cc1ccccc1)N(C)C(=O)[C@H](C)NC(=O)[C@H](CC(C)C)NC(=O)C[C@H](O)[C@H](Cc1ccccc1)NC(=O)c1cc(NS(C)(=O)=O)cc(C(=O)N[C@H](C)c2ccccc2)c1
- Stability [2]: Stable
- IC50 (Beta-secretase 1 [1]): 128 nM
- Ratio (Nucleic Acid): 3
- Papp at 10 µM [10]: 8.58 ×10⁻⁶ cm/s
- Papp at 10 µM [11]: 10.7 ×10⁻⁶ cm/s
- Drug metabolism (Serum [3]): Active
- Activity (Mus musculus): inactive
- Drug metabolism [4]: Active
- IC50 (Beta-secretase 1 [5]): 100 nM
- Drug uptake (Brain): 2.5%
- IC50 (Cathepsin D): 11.3 nM
- inhibition (Beta-secretase 1 [6]): Active
- Stability (Serum [7]): Stable
- IC50 (Cathepsin E): 210 nM
- inhibition (H4): inactive
- inhibition [8]: inactive
- inhibition (Beta-secretase 1 [9]): Active

Structure (SMILES): CC(C)C[C@@H](C=O)NC(=O)[C@H](CC(C)C)NC(=O)[C@@H](NC(=O)OCc1ccccc1)C(C)C (Cbz-Val-Leu-Leu-aldehyde)
- inhibition (Beta-secretase 1 [6]): Active

Structure (SMILES): COC(=O)[C@@H]1CCCN1C(=O)[C@@H](Cc1ccccc1)N(C)C(=O)[C@H](C)NC(=O)[C@H](CC(C)C)NC(=O)C[C@H](O)[C@H](Cc1ccccc1)NC(=O)[C@H](CCC(N)=O)N(C)C(=O)[C@@H](NC(=O)OCc1ccccc1)C(C)C (Cbz-V[NMeQ][Ahppa(3S,4S)]LA[dNMeF]P-OMe)
- IC50 (Cathepsin D): 0.0783 nM
- IC50 (Cathepsin E): 0.724 nM
- inhibition [8]: inactive
